Test results reported in paper PMC4443790 (Neuron, 2015).
Entries after “also recorded” stand apart in the source; their conditions may differ.

Experiments:
[1] = system: hippocampal SC-CA1 synapse; experiment: Theta burst stimulation-induced LTP at the SC-CA1 synapse; design: species or system rat; conditions: 1 μM VU0092273 for 20 min then threshold TBS, 35 min after stimulation
Method in brief: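 Threshold LTP was induced with one theta-burst train: nine bursts of four pulses at 100 Hz, 230 ms interburst interval. fEPSP slope was quantified 35 min after TBS.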

[2] = system: rats; experiment: Amphetamine-induced hyperlocomotion; format: in vivo, rat
[3] = system: rats; experiment: Fluoro-Jade C staining of rat brain; format: in vivo
[4] = system: rats; experiment: Behavioral convulsions, modified Racine scale; format: in vivo; conditions: rat
[5] = system: NMDAR currents in hippocampal CA1 pyramidal cells; experiment: Whole-cell recordings of NMDA-evoked currents/responses in CA1 pyramidal cells; design: species or system rat; conditions: for effect on NMDA-evoked currents when added alone / effect on NMDAR currents in the presence of 3 μM DHPG: 5PAM523 20 μM, VU0409551 10 μM
[6] = system: hippocampal Schaffer collateral-CA1 (SC-CA1) synapse; experiment: DHPG-induced LTD, fEPSP recordings at hippocampal SC-CA1 synapse; design: species or system rat; conditions: for fEPSP slope, % of baseline: measured 55 min after washout
[7] = target: mGlu5 in rat cortical astrocytes (Rattus norvegicus, UniProt P31424); experiment: Glutamate-induced calcium mobilization in cultured rat cortical astrocytes; format: cell-based
Sequence of mGlu5 in rat cortical astrocytes (P31424 21-1203): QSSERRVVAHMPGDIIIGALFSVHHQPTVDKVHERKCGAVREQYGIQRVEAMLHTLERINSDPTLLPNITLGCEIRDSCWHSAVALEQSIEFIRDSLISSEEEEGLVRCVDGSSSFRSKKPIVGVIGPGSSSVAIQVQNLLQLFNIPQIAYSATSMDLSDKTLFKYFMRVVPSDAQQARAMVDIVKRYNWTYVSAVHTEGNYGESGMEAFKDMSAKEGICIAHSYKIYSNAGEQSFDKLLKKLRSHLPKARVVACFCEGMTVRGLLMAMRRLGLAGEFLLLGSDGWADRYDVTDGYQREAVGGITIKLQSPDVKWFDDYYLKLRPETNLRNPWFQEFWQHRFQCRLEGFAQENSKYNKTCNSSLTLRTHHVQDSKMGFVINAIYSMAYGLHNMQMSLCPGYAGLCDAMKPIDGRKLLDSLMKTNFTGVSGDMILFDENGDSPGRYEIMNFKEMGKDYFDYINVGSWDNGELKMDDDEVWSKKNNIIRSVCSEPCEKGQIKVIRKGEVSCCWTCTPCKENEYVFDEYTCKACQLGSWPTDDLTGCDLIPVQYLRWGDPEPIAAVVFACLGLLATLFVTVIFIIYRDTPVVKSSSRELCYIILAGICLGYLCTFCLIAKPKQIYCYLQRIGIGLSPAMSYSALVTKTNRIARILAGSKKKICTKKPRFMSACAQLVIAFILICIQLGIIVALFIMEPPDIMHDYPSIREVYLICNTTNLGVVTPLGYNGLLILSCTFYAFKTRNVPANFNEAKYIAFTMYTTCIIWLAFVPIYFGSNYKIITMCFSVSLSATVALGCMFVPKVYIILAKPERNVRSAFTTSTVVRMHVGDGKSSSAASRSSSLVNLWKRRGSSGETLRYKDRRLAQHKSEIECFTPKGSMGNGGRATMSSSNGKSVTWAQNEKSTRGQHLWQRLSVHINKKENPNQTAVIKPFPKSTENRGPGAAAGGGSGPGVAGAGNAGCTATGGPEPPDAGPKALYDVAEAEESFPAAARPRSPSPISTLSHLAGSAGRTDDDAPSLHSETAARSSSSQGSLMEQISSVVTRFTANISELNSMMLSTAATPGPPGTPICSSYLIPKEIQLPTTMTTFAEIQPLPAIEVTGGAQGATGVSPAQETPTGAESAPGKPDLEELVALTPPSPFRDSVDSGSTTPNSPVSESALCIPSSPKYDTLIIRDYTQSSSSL

[8] = target: T1, α2A adrenergic receptors (Homo sapiens, UniProt P08913); experiment: Radioligand competition binding assay; conditions: read-out: IC50 at α2A adrenergic receptors
T1 sequence (P08913 1-465): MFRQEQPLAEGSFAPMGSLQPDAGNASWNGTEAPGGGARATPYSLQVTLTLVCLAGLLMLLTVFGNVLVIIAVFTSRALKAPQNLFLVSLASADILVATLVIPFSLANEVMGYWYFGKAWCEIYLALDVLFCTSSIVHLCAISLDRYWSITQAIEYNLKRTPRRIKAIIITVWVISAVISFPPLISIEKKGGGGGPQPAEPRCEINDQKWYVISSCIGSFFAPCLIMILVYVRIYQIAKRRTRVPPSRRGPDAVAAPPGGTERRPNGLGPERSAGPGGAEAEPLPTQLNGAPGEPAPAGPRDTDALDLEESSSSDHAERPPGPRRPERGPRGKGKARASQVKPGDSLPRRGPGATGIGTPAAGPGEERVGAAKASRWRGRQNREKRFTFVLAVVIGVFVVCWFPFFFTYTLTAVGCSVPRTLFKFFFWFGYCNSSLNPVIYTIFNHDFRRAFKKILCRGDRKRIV

[9] = system: male Lister-hooded rats; experiment: Delayed non-matching to position; format: in vivo; conditions: Lister-hooded rat, 10-60 mg/kg
Method in brief: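 Male Lister-hooded rats (350-450 g), trained to stable accurate performance, received vehicle or test compound (10-60 mg/kg) 60 min before testing. Delays were 1, 10, 20 and 30 sec, with 15 trials each (60 total) and a 45 min maximum per session. Read-outs were proportion of correct responses per delay and trials initiated.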

[10] = In vitro fraction unbound in rat plasma; format: in vitro ADME
[11] = system: rats; experiment: Novel object recognition; format: in vivo; conditions: rat, 1-10 mg/kg, 30 min prior to exposure; significant at 3 and 10 mg/kg
[12] = system: NMDAR-fEPSP at SC-CA1 synapse; experiment: NMDAR-mediated fEPSPs at the SC-CA1 synapse; design: species or system rat
[13] = Rat pharmacokinetics, single intravenous administration; format: in vivo; conditions: i.v., 2.5 mg/kg
[14] = system: EPSCNMDA/EPSCAMPA at SC-CA1 synapses; conditions: 10 μM
[15] = Satellite PK for Fluoro-Jade studies, repeat oral dosing; format: in vivo; conditions: rat, 120 mg/kg p.o. once-daily for 4 days, 75% PEG 400 in water
Method in brief: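 Non-fasted male Sprague Dawley rats received 120 mg/kg orally once daily for 4 days in aqueous PEG 400 vehicle. Serial blood samples were taken at 3, 7 and 24 hr post-dose on day 1 and day 4. Plasma concentrations were quantified by LC-MS/MS.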

[16] = system: rats; experiment: Amphetamine-induced disruption of prepulse inhibition; format: in vivo; conditions: rat, 56.6 and 100 mg/kg, 30 min pretreatment
[17] = Biotransformation in rat hepatocytes; format: in vitro ADME; conditions: multiple oxidative pathways
[18] = system: mGlu1,2,3,4,6,7,8; experiment: mGlu subtype selectivity screening; format: cell-based, rat; conditions: 10 μM; shift of agonist concentration response curve
Method in brief: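 Selectivity across mGlu subtypes: mGlu1 was tested by calcium flux in HEK293 cells stably expressing rat mGlu1. mGlu2, 3, 4, 6, 7 and 8 were each tested by thallium flux through GIRK channels in HEK-293-GIRK cells expressing that subtype.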

[19] = In vitro fraction unbound in rat brain; format: in vitro ADME
[20] = system: rats; experiment: MK-801-induced hyperlocomotion; format: in vivo; conditions: rat, p.o.
Method in brief: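 Male Sprague Dawley rats in an open-field photobeam chamber received vehicle or test compound (10-100 mg/kg, oral, 20% β-cyclodextrin, 3 ml/kg) at t = 30, then MK-801 (0.2 mg/kg s.c. in saline) at t = 60 min. Activity was recorded 60 min more as beam breaks per 5-min bin. AUC from 60 to 120 min gave total ambulations; percent reversal was normalised to vehicle + MK-801; n = 10-12.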

[21] = Brain distribution in vivo after oral administration; conditions: rat, 1.5 hr after single p.o. 3, 10, 30, 100 mg/kg
[22] = system: 66 other receptors and ion channels; experiment: Radioligand competition binding panel; conditions: 10 μM
[23] = system: rats; experiment: Contextual fear conditioning; format: in vivo; conditions: rat, 0.3 - 10 mg/kg, 30 min pretreatment prior to conditioning
Method in brief: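 Male Sprague Dawley rats (275-300 g) were dosed orally in 20% β-cyclodextrin (3 ml/kg) 30 min before conditioning. In a chamber scented with 10% vanilla extract, they had 2 min habituation, then one 1 s, 0.5 mA shock-context pairing, and returned home after 45 sec. 24 hr later, freezing was scored blind over 2 min 45 sec in the same context without shock or drug.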

[24] = target: T2, rat mGlu5 (Rattus norvegicus, UniProt P31424); experiment: Intracellular Ca2+ mobilization in HEK293A cells stably expressing rat mGlu5; format: cell-based; conditions: calcium mobilization
T2 sequence (P31424 21-1203): as the sequence (P31424 21-1203) above
Method in brief: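 Stably transfected HEK293A cells expressing rat mGlu5. Test compound added first (30 μM in representative traces), then EC20 and EC80 concentrations of glutamate added in sequence; intracellular calcium mobilization traces recorded.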

[25] = target: T2, rat mGlu5; experiment: mGlu5-mediated ERK1/2 phosphorylation; format: cell-based
Method in brief: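 HEK293A cells stably expressing rat mGlu5 were used. Phosphorylated ERK1/2 was measured with an ALPHAScreen-based ERK Surefire assay, both with glutamate added and without added glutamate.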

[26] = Rat pharmacokinetics, single oral administration; format: in vivo; conditions: p.o., 3 mg/kg
[27] = system: rats; experiment: Sleep-wake electroencephalography; format: in vivo; conditions: rat, p.o., 10 mg/kg
[28] = rat, 3-100 mg/kg, 30 min pretreatment, amphetamine 1 mg/kg s.c.
[29] = operational model of allosterism, pERK1/2

Structure (SMILES): O=C(c1ccc(C#Cc2ccccc2)cc1)N1CCC(O)CC1 [VU0092273]
- effect on fEPSP slope in response to threshold TBS [1]: significant potentiation

Structure (SMILES): Cc1nc(C#Cc2cccnc2)cs1 [MTEP, reference compound]
- effect on reversal of AHL by VU0409551 ([2]; data not shown): blocked

Structure (SMILES): C[C@@H](NC(=O)c1ccc(C#Cc2cccc(F)c2)cn1)C(C)(C)O [VU0424465, reference compound]
- FJC-positive neurons in the auditory cortex and adjacent cortical regions ([3]; rat, single dose 3 mg/kg i.p., 24 hr after dose): induced cell death
- behavioral convulsions (Racine scale) ([4]; VU0424465 3 mg/kg): induced behavioral convulsions

Structure (SMILES): N[C@H](C(=O)O)c1cc(O)cc(O)c1 [DHPG, reference compound]
- effect of DHPG on inward currents evoked by NMDA ([5]; voltage clamp, DHPG at different concentrations): concentration-dependent increase in inward currents
- fEPSP slope, % of baseline ([6]; 25 μM DHPG for 10 min): 78.9% ± 5.7%
- fEPSP slope, % of baseline ([6]; 75 μM DHPG for 10 min): 54.9% ± 5.3%

Structure (SMILES): Cc1cccc(C#Cc2ccccc2)n1 [MPEP, 2-methyl-6-(phenylethynyl)-pyridine, reference compound]
- effect on VU0409551 potentiation of glutamate-induced calcium mobilization ([7]; MPEP 10 μM): blocked

Structure (SMILES): O=C(c1ccc(F)cc1)N1CCc2nc(COc3ccccc3)oc2C1 [VU0409551]
- IC50 [8]: 8.9 µM
- effect on 3 μM DHPG-induced depolarization or increase in NMDAR response ([5]; current clamp): did not potentiate
- effect on NMDA-evoked responses when applied alone ([5]; current clamp): had no effect
- effect on NMDA-evoked currents when added alone ([5]; voltage clamp): had no effect
- effect on NMDAR currents in the presence of 3 μM DHPG ([5]; voltage clamp): had no effect
- FJC staining ([3]; 360 mg/kg, once daily for 1 month, unpublished findings): can induce FJC staining
- FJC staining ([3]; rat, 120 mg/kg p.o. daily for four consecutive days, 24 hr after last dose): did not induce
- total number of trials initiated ([9]; 60 min pretreatment): no change
- proportion of correct responses at a 10 and 20 sec delay ([9]; 60 min pretreatment (60 mg/kg)): increased
- fraction unbound in rat plasma (fup) [10]: 0.07
- recognition memory in the novel object recognition task [11]: dose-dependent increase
- behavioral convulsions ([4]; repeated once-daily 450 mg/kg over 14 days, data not shown): did not induce behavioral convulsions
- effect on NMDAR-fEPSP slope [12]: had no effect
- clearance from plasma (CLp) [13]: 33 mL/min/kg
- half-life (t1/2) [13]: 3.9 h
- volume of distribution at steady-state (Vss) [13]: 9.6 L/kg
- effect on EPSCNMDA/EPSCAMPA ratio when applied alone [14]: had no effects
- AUC0-last day 1 [15]: 96 µM·h
- AUC0-last day 4 [15]: 95 µM·h
- fEPSP slope, % of baseline ([6]; 10 μM VU0409551 plus 25 μM DHPG): 43.7% ± 4.6%
- effect on fEPSP slope when applied alone ([6]; VU0409551 alone, transient, returned to baseline within 10 min of washout): slight depression in the fEPSP slope
- amphetamine-induced disruptions in PPI [16]: reversed
- turnover in rat hepatocytes [17]: moderate turnover
- maximum reversal of amphetamine-induced hyperlocomotion ([2]; rat, 3-100 mg/kg): 78.1%
- ED50, reversal of amphetamine-induced hyperlocomotion [2, 28]: 5.9 mg/kg
- MED, reversal of amphetamine-induced hyperlocomotion [2, 28]: 3 mg/kg
- EC50 ([2]; read-out: in vivo EC50 for reversal of AHL, terminal (1.5 hr) unbound brain concentration, individual animal concentration-efficacy data from all dose groups): 0.097 µM
- Emax for reversal of AHL ([2]; unbound brain concentration-efficacy analysis): 82%
- effect at the other mGlu receptor subtypes [18]: no effect; also recorded: did not shift the agonist concentration response curve
- brain to plasma partition coefficient (Kp) at unrestricted equilibrium ([fup]/[fubr]) ([19]; from in vitro fup and fubr): 1.8
- fraction unbound in rat brain (fubr) ([19]; in vitro): 0.04
- minimal effective dose (MED), reversal of MK-801-induced hyperlocomotion ([20]; 10-100 mg/kg, 30 min pretreatment, MK-801 0.2 mg/kg s.c.): 10 mg/kg
- maximum reversal of MK-801-induced hyperlocomotion ([20]; highest dose 100 mg/kg): 49.7%
- brain to plasma Kp [21]: 2.3
- unbound brain to plasma Kp (Kp,uu) [21]: 1.3
- activity at 66 other receptors and ion channels [22]: no activity
- intrinsic agonist activity ([7]; cultured rat cortical astrocytes): no intrinsic agonist activity
- maximum glutamate response ([7]; rat cortical astrocytes): 79.5%
- acquisition of fear memory assessed 24 hr later [23]: significantly enhanced
- intrinsic agonist activity [24]: did not possess intrinsic agonist activity
- pERK1/2 agonist activity ([25]; absence of added glutamate): increased pERK1/2 in the absence of added glutamate; also recorded: robust agonist activity
- glutamate-induced phosphorylation of ERK1/2 ([25]; mGlu5-expressing cells): potentiated
- agonist efficacy τB [25, 29]: 1.04
- cooperativity β with glutamate [25, 29]: 1.43
- area-under-the-curve from 0-last (AUC0-last) [26]: 2.9 µM·h
- oral bioavailability (%F) [26]: 63%
- duration of decreased time asleep post-administration [27]: 2 h

Structure (SMILES): C[C@@H]1CC[C@H](c2noc(-c3ccc(F)cn3)n2)CN1C(=O)c1ccc(F)cc1 [5PAM523, reference compound]
- effect on NMDA-evoked currents when added alone ([5]; voltage clamp): had no effect
- effect on NMDAR currents in the presence of 3 μM DHPG ([5]; voltage clamp): potentiated
- behavioral convulsions (Racine scale) ([4]; 5PAM523 56.6 mg/kg): induced behavioral convulsions
